Active and inactive are the calls of the source. No cut-off for these calls is given here.
Key:
[1] = Cytotoxicity against human NNC2 cells assessed as decrease in GAPDH RNA level after 3 days by RT-PCR; format: cell-based; conditions: for CC50: nnc2, 72 h; for CC50 at 72 h: NNC2 cells
How it was run: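 NNC #2 cells carrying full-genomic HCV RNA replicons were grown in high-glucose DMEM with 10% FBS and 1 mg/mL G418. Cells were seeded at 5 × 10⁴ cells/mL and cultured 24 h at 37 °C. Medium was then replaced with DMEM/10% FBS containing graded compound concentrations for 3 days. HCV RNA and GAPDH RNA were quantified by real-time RT-PCR. EC50 and CC50 are the concentrations lowering each RNA to 50% of control.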

[2] = tested on: Hepatitis C virus; experiment: Antiviral activity against HCV in human NNC2 cells assessed as inhibition of viral RNA replication after 3 days by RT-PCR analysis
[3] = tested on: Hepatitis C virus; experiment: Antiviral activity against HCV in human NNC2 cells assessed as inhibition of viral RNA replication at 10 uM after […] by RT-PCR analysis; format: functional, Hepacivirus hominis
[4] = Cytotoxicity against human NNC2 cells assessed as decrease in GAPDH RNA level at 10 uM after 3 days by RT-PCR; format: cell-based; conditions: for cytotoxicity at 72 h, 10 µM: NNC2 cells, read-out: INH; for inhibition (INH): nnc2, 72 h, 10 µM
[5] = tested on: Hepatitis C virus; experiment: Antiviral activity against HCV in human NNC2 cells assessed as inhibition of viral RNA replication at 10 uM after 3 days by RT-PCR analysis; conditions: Hepacivirus hominis
[6] = Selectivity index, CC50 for human NNC2 cells to IC50 for Hepatitis C virus; format: functional
[7] = Hepatitis C virus, NNC2, 3 days, read-out: EC50

| SMILES | EC50 [2, 7] [µM] | CC50 at 72 h [1] [µM] | also measured |
| --- | --- | --- | --- |
| CC1(C)CCC(C)(C)c2cc3c(cc21)c1ccccc1c(=O)n3CC1CCCCC1 |  |  | CC50 [1]: Not Active; EC50 ([2]; nnc2): Not Active |
| CCCCn1c(=O)c2cc3c(cc2c2ccccc21)C(C)(C)CCC3(C)C |  |  | CC50 [1]: Not Active; EC50 ([2]; nnc2): Not Active |
| CCCCn1c(=O)c2ccc(C)cc2c2ccccc21 |  |  | inhibition (INH) [4]: Not Active; inhibition [5]: inactive |
| CCCCn1c(=O)c2ccccc2c2cc(C(C)=O)ccc21 | 18.7 | 27.3 |  |
| O=c1c2ccccc2c2cc(C(O)(C(F)(F)F)C(F)(F)F)ccc2n1CC(F)(F)F | 24.8 | 30.3 |  |
| CCCCn1c(=O)c2cccc(C)c2c2ccccc21 |  |  | cytotoxicity at 72 h, 10 µM [4]: 94.9%; inhibition [5]: inactive |
| CCCCn1c(=O)c2ccccc2c2cccc(C)c21 |  |  | inhibition (INH) [4]: Not Active; inhibition [5]: inactive |
| CCCCn1c(=O)c2ccccc2c2cc(CO)ccc21 | 21.5 | > 50 |  |
| CCCCn1c(=O)c2ccccc2c2c3ccccc3ccc21 | 29.1 | 44.5 |  |
| CCCCn1c(=O)c2ccccc2c2cc(CC)ccc21 | 34.7 | 40.5 |  |
| CCCCn1c(=O)c2c(C)cccc2c2ccccc21 |  |  | inhibition (INH) [4]: Not Active; inhibition [5]: inactive |
| CCCCn1c(=O)c2ccccc2c2c(C)cccc21 |  |  | cytotoxicity at 72 h, 10 µM [4]: 85.2%; inhibition [5]: inactive |
| CC1(C)CCC(C)(C)c2cc3c(cc21)[nH]c(=O)c1ccccc13 |  |  | CC50 [1]: Not Active; EC50 ([2]; nnc2): Not Active |
| CCCCn1c(=O)c2c3ccccc3ccc2c2ccccc21 | 29.9 | > 40 |  |
| CCCCn1c(=O)c2cc(C)ccc2c2ccccc21 |  |  | inhibition at 10 µM [3]: 87%; cytotoxicity at 72 h, 10 µM [4]: 88.8% |
| CCCCn1c(=O)c2ccccc2c2ccc(C)cc21 |  |  | cytotoxicity at 72 h, 10 µM [4]: 70.7%; inhibition [5]: inactive |
| CC1(C)CCC(C)(C)c2cc3c(cc21)c1ccccc1c(=O)n3Cc1ccccc1 | 21.2 | 31.8 |  |
| CCCCn1c(=O)c2ccccc2c2cc(C(C)O)ccc21 (stereo not given) | 21.8 | 51.4 |  |

More lines, main results first:

| EC50 [2, 7] [µM] | SMILES | CC50 at 72 h [1] [µM] | also measured |
| --- | --- | --- | --- |
| 35.8 | CCCCn1c(=O)c2ccccc2c2cc(C)ccc21 | 38.4 | inhibition at 10 µM [3]: 42%; cytotoxicity at 72 h, 10 µM [4]: 98.5% |
| 3.7 | CCCCn1c(=O)c2ccccc2c2cc(C(O)(C(F)(F)F)C(F)(F)F)ccc21 | 12.5 |  |
| 8.3 | CCCCCCCCCn1c(=O)c2ccccc2c2cc(C(O)(C(F)(F)F)C(F)(F)F)ccc21 | 10.2 |  |
| 3.2 | CCCCn1c(=O)c2ccccc2c2cc3ccccc3cc21 | 6.3 | Selectivity Index [6]: 1.97 |
| 19.5 | CCCCn1c(=O)c2ccccc2c2ccc3ccccc3c21 | 24.3 |  |
| 4.8 | CCCCCCn1c(=O)c2ccccc2c2cc(C(O)(C(F)(F)F)C(F)(F)F)ccc21 | 12.2 |  |
| 18.7 | CCCCn1c(=O)c2ccccc2c2cc3c(cc21)C(C)(C)CCC3(C)C | 27.3 |  |
| 14.1 | CCn1c(=O)c2ccccc2c2cc(C(O)(C(F)(F)F)C(F)(F)F)ccc21 | > 40 |  |
| 11 | CCCCn1c(=O)c2cc3ccccc3cc2c2ccccc21 | > 40 | Selectivity Index [6]: >3.64 |
| 10.6 | CCCCn1c(=O)c2ccccc2c2cc(C(C)(C)C)ccc21 | 24.9 |  |
| 16.2 | CCCCn1c(=O)c2ccccc2c2cc(C(C)C)ccc21 | 29.7 |  |
| > 31.4 | CCCCn1c(=O)c2ccc3ccccc3c2c2ccccc21 | 31.4 |  |
| 7.7 | O=c1c2ccccc2c2cc(C(O)(C(F)(F)F)C(F)(F)F)ccc2n1Cc1ccccc1 | 18.2 |  |
| > 58.3 | CCCCn1c(=O)c2ccccc2c2ccccc21 | 58.3 | inhibition (INH) [4]: Not Active; inhibition [5]: inactive |
| 37.9 | CCCCn1c(=O)c2ccccc2c2cc(O)ccc21 | 43.7 |  |
| 6.7 | O=c1c2ccccc2c2cc(C(O)(C(F)(F)F)C(F)(F)F)ccc2n1CC1CCCCC1 | 14.4 |  |
| 21 | CCCCn1c(=O)c2ccccc2c2cc(CCc3ccccc3)ccc21 | 24.1 |  |
| > 50 | CCCCn1c(=O)c2ccccc2c2cc(F)ccc21 | > 50 |  |
| > 50 | CCCCn1c(=O)c2ccccc2c2cc(C(F)(F)F)ccc21 | > 50 |  |
